Our source for the IC50 values is ChEMBL document CHEMBL1153860, “Design, synthesis and structure-activity relationships of antiproliferative 1,3-disubstituted urea derivatives” (Eur J Med Chem, 2009).

In one experiment the test system is KB. Put plainly: Antiproliferative activity against human KB cells after 48 hrs by MTT assay. The experiment is classed as functional, cell-based. The essentials: (§1)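 Cells seeded at 7 × 10³/well and grown for 24 h. Exponentially growing cells were then exposed for 48 h to final concentrations of 0.1–100. MTT was added for 4 h, followed by 10% SDS in 0.01 N HCl at 37 °C for 18 h, and absorbance was read at 570 nm. Survival was expressed as % of untreated cells. IC50 was taken from six-well replicates in at least two independent experiments.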
Background: Tetrazolium dyes change colour on reduction, which living cells bring about.

Experiment [1] is described as follows: Antiproliferative activity against human L02 cells after 48 hrs by MTT assay. The experiment is classed as cell-based. Particulars: L02, 48 h. In short, it runs like this:
as §1

Broadly, the IC50 is the point on the concentration scale where inhibition reaches its midpoint. Low readings indicate higher potency, high ones lower potency. For the compound `CN(C)C(=O)N(CCN1CCOCC1)Cc1cc(Br)ccc1O`, the IC50 with KB amounted to 7.3 µM; in experiment [1] it was 21 µM.
Take `CN(C)C(=O)N(CCCN1CCOCC1)Cc1cc([N+](=O)[O-])ccc1O`: the IC50 in the experiment with KB came to 3.3 µM; in experiment [1], 125 µM.
The matching figures for `CN(C)C(=O)N(CCN1CCOCC1)Cc1cc([N+](=O)[O-])ccc1O`: 4.8 µM and 26 µM.
As for `CN(C)C(=O)N(Cc1cccc([N+](=O)[O-])c1)Cc1ccco1`, half-maximal inhibition with KB (IC50) was put at 23.8 µM.
`CCOC(=O)N1CCC(N(Cc2cc([N+](=O)[O-])ccc2O)C(=O)N(C)C)CC1` yielded a half-maximal inhibitory concentration (IC50) with KB of 24.2 µM.
Still for that read-out and setting: to `CN(C)C(=O)N(Cc1ccc(O)cc1)Cc1ccco1` belongs 52.1 µM.
Take `CN(C)C(=O)N(CCCN1CCOCC1)Cc1ccc(O)cc1`: the IC50 in the experiment on KB stood at 2.88 µM; in experiment [1], 109 µM.
In the case of `CCOC(=O)N1CCC(N(Cc2cc(Br)ccc2O)C(=O)N(C)C)CC1`, it took 24.6 µM to reach half-maximal inhibition with KB (IC50).
Same read-out and setting: then `CN(C)C(=O)N(Cc1ccc([N+](=O)[O-])cc1)Cc1ccco1`, with 17.5 µM.
Take `CCOC(=O)N1CCC(N(Cc2ccc([N+](=O)[O-])cc2)C(=O)N(C)C)CC1`: the half-maximal inhibitory concentration (IC50) with KB worked out at 16.4 µM.
Turning to `CN(C)C(=O)N(CCCN1CCOCC1)Cc1ccc([N+](=O)[O-])cc1`, the half-inhibitory concentration (IC50) in the experiment with KB turned out to be 0.52 µM; in experiment [1] it was 85 µM.
On to `CN(C)C(=O)N(CCCN1CCOCC1)Cc1cccc([N+](=O)[O-])c1`, for which the results for the half-maximal inhibitory concentration (IC50) (in the experiment on KB; in experiment [1]) were 0.17 µM and 134 µM, respectively.
With `CN(C)C(=O)N(CCN1CCOCC1)Cc1ccc([N+](=O)[O-])cc1`, the IC50 is 0.75 µM in the experiment on KB and 65 µM in experiment [1].
`CN(C)C(=O)N(Cc1ccco1)Cc1cc(Cl)ccc1O` gave an IC50 with KB of 49.5 µM. That is a double-digit micromolar value.
The same measure, in the same setting: to `CCOC(=O)N1CCC(N(Cc2cc(Cl)ccc2O)C(=O)N(C)C)CC1` belongs 25.7 µM.
Same read-out and setting: then `CCOC(=O)N1CCC(N(Cc2cccc([N+](=O)[O-])c2)C(=O)N(C)C)CC1`, with 15.6 µM.
On to `CN(C)C(=O)N(CCN1CCOCC1)Cc1ccc(O)cc1`, for which the IC50 in the experiment on KB is 4.25 µM; in experiment [1], 81 µM.
With `CN(C)C(=O)N(CCN1CCOCC1)Cc1cc(Cl)ccc1O`, the 50% inhibitory concentration (IC50) with KB turned out to be 2.24 µM; in experiment [1], 82 µM.
Compound `CN(C)C(=O)N(Cc1ccco1)Cc1cc([N+](=O)[O-])ccc1O` registered an IC50 with KB of 20.8 µM.
In the case of `CN(C)C(=O)N(CCCN1CCOCC1)Cc1cc(Cl)ccc1O`, the half-maximal inhibitory concentration (IC50) was 1.75 µM in the experiment on KB and 81 µM in experiment [1].
For `CCOC(=O)N1CCC(N(Cc2ccc(O)cc2)C(=O)N(C)C)CC1`, in the experiment on KB, the midpoint of inhibition, the IC50, lay at 48.6 µM. That is a double-digit micromolar value.
Regarding `COc1cc([C@@H]2c3cc4c(cc3[C@@H](O[C@@H]3O[C@@H]5CO[C@@H](C)O[C@H]5[C@H](O)[C@H]3O)[C@H]3COC(=O)[C@H]23)OCO4)cc(OC)c1O` [ETOPOSIDE], the values for the IC50 (in the experiment with KB; in experiment [1]) were 0.42 µM and 13 µM, respectively.
The corresponding values for `CN(C)C(=O)N(CCCN1CCOCC1)Cc1cc(Br)ccc1O` are 9 µM and 86 µM.
`CN(C)C(=O)N(Cc1ccco1)Cc1cc(Br)ccc1O` displayed an IC50 in the experiment with KB of 32.8 µM. This counts as double-digit micromolar.
For the compound `CN(C)C(=O)N(CCN1CCOCC1)Cc1cccc([N+](=O)[O-])c1`, the half-inhibitory concentration (IC50) with KB was 0.09 µM; in experiment [1] it was 155 µM.
